Structures are written as SMILES. Converted amounts (≈) assume the structure as drawn. A value given as a limit tells only on which side of the number the result lay.

Common to all, as to format: functional
For one assay, the system named is Enterococcus faecalis. Put plainly: Antibacterial activity against Streptococcus faecalis NCTC 775. The essentials: (§1)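 Broth microdilution in Mueller-Hinton broth. Samples were dissolved in sterile water to 200 µg mL-1 as the working solution and doubling dilutions were made across rows. Plates were incubated at 37 °C and inspected visually, with resazurin added as growth indicator. MIC reported in µg mL-1.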

A further assay deals with Staphylococcus aureus. Briefly: Antibacterial activity against methicillin-sensitive Staphylococcus aureus NCTC 6571. The essentials:
as §1

In the next assay the test system is Candida albicans. Briefly: Antifungal activity against Candida albicans NCPF 3179. The essentials:
(§2)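 Antifungal microdilution in Sabouraud broth. Test sample at 200 µg mL-1 working solution in sterile water was serially doubled down successive rows. Incubation was at 25 °C, followed by visual growth check and addition of resazurin indicator. Read-out is MIC in µg mL-1.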

The subject of assay [1] is Mycolicibacterium fortuitum. Put plainly: Antibacterial activity against Mycobacterium fortuitum NCTC 10394. Summed up: as §1
Another assay concerns Aspergillus niger. Put plainly: Antifungal activity against Aspergillus niger IMI 149007. Summed up:
as §2

The mark [2] stands for this setting: Enterococcus faecalis, NCTC 775, read-out: MIC.
Where [3] appears, read: Staphylococcus aureus, NCTC 6571, read-out: MIC.
The mark [4] stands for this setting: Candida albicans, read-out: MIC.

On to `COc1cccc(C(=N)Nc2cc(C(=O)Nc3cc(C(=O)Nc4cn(CCCN(C)C)cn4)n(C)c3)n(C)c2)c1`, for which the MIC (in the assay with Enterococcus faecalis (setting [2]); in the assay with Staphylococcus aureus (setting [3]); in the assay with Candida albicans (setting [4]); in assay [1]; in the assay with Aspergillus niger) was greater than 50 µg/mL in each case.

In the case of `CC(=N)Nc1cc(C(=O)Nc2cc(C(=O)Nc3cc(C(=O)NCCCN(C)C)n(C)c3)n(C(C)C)c2)n(C)c1`, the MIC is 50 µg/mL (≈ 93 µM) in the assay with Enterococcus faecalis (setting [2]); 13 µg/mL (≈ 24.2 µM) in the assay with Staphylococcus aureus (setting [3]); greater than 50 µg/mL with Candida albicans (setting [4]); greater than 50 µg/mL in assay [1]; 50 µg/mL (≈ 93 µM) with Aspergillus niger.

On to `COc1cccc(/C=C/c2cccc(C(=O)Nc3cc(C(=O)Nc4cc(C(=O)NCCCN(C)C)n(C)c4)n(C)c3)c2)c1`, for which the MIC is 25 µg/mL (≈ 42.9 µM) in the assay with Enterococcus faecalis (setting [2]); 25 µg/mL (≈ 42.9 µM) in the assay with Staphylococcus aureus (setting [3]); greater than 50 µg/mL with Candida albicans (setting [4]); greater than 50 µg/mL in assay [1]; greater than 50 µg/mL against Aspergillus niger.

Take `CN(C)CCCn1cnc(NC(=O)c2cc(NC(=O)c3cc(NC(=O)c4cc5ccccc5cn4)cn3C)cn2C)c1`: the MIC (in the assay with Enterococcus faecalis (setting [2]); in the assay on Staphylococcus aureus (setting [3]); in the assay with Candida albicans (setting [4]); in assay [1]; in the assay on Aspergillus niger) was greater than 50 µg/mL each time.

Consider `Cn1cc(NC(=O)c2cc(NC(=O)c3ccc(/C=C/c4nc5ccccc5o4)cc3)cn2C)cc1C(=O)NCCN1CCOCC1` (stereo in doubt; 72), for which the MIC with Enterococcus faecalis turned out to be 3 µg/mL (≈ 4.83 µM); against Staphylococcus aureus, 3 µg/mL (≈ 4.83 µM); against Candida albicans it was 50 µg/mL (≈ 80.4 µM).

On to `Cn1cc(NC(=O)c2cc(NC(=O)c3ccc(/C=C/c4ccc5ccccc5c4)cc3)cn2C)cc1C(=O)NCCN1CCOCC1`, for which the minimal inhibitory concentration (MIC) in the assay with Enterococcus faecalis (setting [2]) is greater than 50 µg/mL; with Staphylococcus aureus (setting [3]), 25 µg/mL (≈ 39.6 µM); with Candida albicans (setting [4]) it was greater than 50 µg/mL; in assay [1], greater than 50 µg/mL; in the assay on Aspergillus niger, greater than 50 µg/mL.

Take `CN(C)CCCNC(=O)c1cc(NC(=O)c2cc(NC(=O)c3cc(NC(=N)c4ccccc4)cn3C)cn2C)cn1C`: the MIC was greater than 50 µg/mL in the assay with Enterococcus faecalis (setting [2]); 50 µg/mL (≈ 87.5 µM) in the assay on Staphylococcus aureus (setting [3]); greater than 50 µg/mL in the assay on Candida albicans (setting [4]); greater than 50 µg/mL in assay [1]; 50 µg/mL (≈ 87.5 µM) in the assay with Aspergillus niger.

As for `CN(C)CCCNC(=O)c1cc(NC(=O)c2cc(NC(=O)c3cc(NC(=O)c4ccc(Cl)c(Cl)n4)cn3C)cn2C)cn1C`, the MIC was greater than 50 µg/mL with Enterococcus faecalis (setting [2]); greater than 50 µg/mL in the assay with Staphylococcus aureus (setting [3]); 25 µg/mL (≈ 38.9 µM) with Candida albicans (setting [4]); greater than 50 µg/mL in assay [1]; 50 µg/mL (≈ 77.8 µM) in the assay on Aspergillus niger.

For `CC(C)n1cc(NC(=O)c2cc(NC(=N)c3ccccc3)cn2C)cc1C(=O)Nc1cc(C(=O)NCCCN(C)C)n(C)c1`, the MIC in the assay with Enterococcus faecalis (setting [2]) is greater than 50 µg/mL; in the assay with Staphylococcus aureus (setting [3]), 50 µg/mL (≈ 83.4 µM); with Candida albicans (setting [4]), greater than 50 µg/mL; in assay [1], greater than 50 µg/mL; against Aspergillus niger, greater than 50 µg/mL.

As to `COc1cccc(C(=O)Nc2nc(C(=O)Nc3cc(C(=O)Nc4cc(C(=O)NCCC(=N)N)n(C)c4)n(C)c3)c(C(C)C)s2)c1`, the MIC is 13 µg/mL (≈ 20.5 µM) in the assay on Enterococcus faecalis (setting [2]); 13 µg/mL (≈ 20.5 µM) in the assay with Staphylococcus aureus (setting [3]); greater than 50 µg/mL in the assay with Candida albicans (setting [4]); greater than 50 µg/mL in assay [1]; greater than 50 µg/mL in the assay with Aspergillus niger.

Turning to `CC(C)CCc1sc(NC(=O)c2cc(NC(=O)c3ccc(/C=C/c4ccc5ccccc5n4)cc3)cn2C)nc1C(=O)NCCN1CCOCC1`, the MIC (in the assay on Enterococcus faecalis (setting [2]); with Staphylococcus aureus (setting [3]); in the assay on Candida albicans (setting [4]); in assay [1]; in the assay on Aspergillus niger) was greater than 50 µg/mL throughout.

For the molecule `CC(=N)Nc1cc(C(=O)Nc2cc(C(=O)Nc3nc(C(=O)NCCCN(C)C)c(C(C)C)s3)n(C)c2)n(C)c1`, the MIC was 50 µg/mL (≈ 90 µM) in the assay on Enterococcus faecalis (setting [2]); 50 µg/mL (≈ 90 µM) in the assay with Staphylococcus aureus (setting [3]); greater than 50 µg/mL in the assay on Candida albicans (setting [4]); greater than 50 µg/mL in assay [1]; 50 µg/mL (≈ 90 µM) against Aspergillus niger.

Take `COc1ccc(C(=O)Nc2cc(C(=O)Nc3cc(C(=O)Nc4cn(CCCN(C)C)cn4)n(C)c3)n(C)c2)cc1`: the MIC (in the assay on Enterococcus faecalis (setting [2]); with Staphylococcus aureus (setting [3]); with Candida albicans (setting [4]); in assay [1]; against Aspergillus niger) was greater than 50 µg/mL throughout.

For the molecule `CC(C)c1sc(NC(=O)c2cc(NC(=O)c3cc(NC=O)cn3C)cn2C)nc1C(=O)NCCCN(C)C`, the MIC in the assay with Enterococcus faecalis (setting [2]) amounted to 10 µg/mL (≈ 18.4 µM); in the assay on Staphylococcus aureus (setting [3]), 5 µg/mL (≈ 9.21 µM); with Candida albicans (setting [4]), 76 µg/mL (≈ 140 µM); in assay [1] it was 19 µg/mL (≈ 35 µM); with Aspergillus niger, 76 µg/mL (≈ 140 µM).

For the molecule `CC(=N)Nc1cc(C(=O)Nc2cc(C(=O)Nc3cc(C(=O)NCCCN(C)C)n(C)c3)n(C)c2)n(C)c1`, the MIC was 50 µg/mL (≈ 98.1 µM) with Enterococcus faecalis (setting [2]); 13 µg/mL (≈ 25.5 µM) in the assay on Staphylococcus aureus (setting [3]); greater than 50 µg/mL in the assay with Candida albicans (setting [4]); greater than 50 µg/mL in assay [1]; 50 µg/mL (≈ 98.1 µM) in the assay on Aspergillus niger.

As for `CC(=N)Nc1cc(C(=O)Nc2cc(C(=O)Nc3nc(C(=O)NCCCN(C)C)c(CCC(C)C)s3)n(C)c2)n(C)c1`, the minimal inhibitory concentration (MIC) with Enterococcus faecalis (setting [2]) was greater than 50 µg/mL; in the assay with Staphylococcus aureus (setting [3]) it was greater than 50 µg/mL; with Candida albicans (setting [4]), 50 µg/mL (≈ 85.7 µM); in assay [1], greater than 50 µg/mL; in the assay on Aspergillus niger it was greater than 50 µg/mL.

In the case of `CC(C)c1sc(NC(=O)c2cc(NC(=O)c3cc(NC(=O)c4cc5ccccc5cn4)cn3C)cn2C)nc1C(=O)NCCCN(C)C`, the MIC is 50 µg/mL (≈ 74.6 µM) with Enterococcus faecalis (setting [2]); 50 µg/mL (≈ 74.6 µM) with Staphylococcus aureus (setting [3]); 50 µg/mL (≈ 74.6 µM) in the assay with Candida albicans (setting [4]); 50 µg/mL (≈ 74.6 µM) in assay [1]; greater than 50 µg/mL in the assay on Aspergillus niger.

In the case of `CN(C)CCCNC(=O)c1cc(NC(=O)c2cc(NC(=O)c3cc(/C=C/c4ccc5ccccc5n4)cn3C)cn2C)cn1C`, the MIC is greater than 50 µg/mL in the assay on Enterococcus faecalis (setting [2]); greater than 50 µg/mL in the assay with Staphylococcus aureus (setting [3]); 25 µg/mL (≈ 41.2 µM) in the assay with Candida albicans (setting [4]); greater than 50 µg/mL in assay [1]; 50 µg/mL (≈ 82.4 µM) in the assay on Aspergillus niger.

For `Cn1cc(NC(=O)c2cc(NC(=O)c3ccc(NC(=O)c4cnc5ccccc5c4)cc3)cn2C)cc1C(=O)NCCN1CCOCC1`, the MIC (in the assay on Enterococcus faecalis (setting [2]); in the assay with Staphylococcus aureus (setting [3]); with Candida albicans (setting [4]); in assay [1]; against Aspergillus niger) was greater than 50 µg/mL throughout.

Take `CC(C)CCc1sc(NC(=O)c2cc(NC(=O)c3ccc(/C=C/c4cc5ccccc5nc4Cl)cc3)cn2C)nc1C(=O)NCCN1CCOCC1`: the MIC (with Enterococcus faecalis (setting [2]); in the assay on Staphylococcus aureus (setting [3]); with Candida albicans (setting [4]); in assay [1]; against Aspergillus niger) was greater than 50 µg/mL in each case.

For `COc1cccc(C(=N)Nc2cc(C(=O)Nc3cc(C(=O)Nc4nc(C(=O)NCCCN(C)C)c(C(C)C)s4)n(C)c3)n(C)c2)c1`, the MIC in the assay with Enterococcus faecalis (setting [2]) was 50 µg/mL (≈ 77.2 µM); with Staphylococcus aureus (setting [3]), 13 µg/mL (≈ 20.1 µM); in the assay on Candida albicans (setting [4]), greater than 50 µg/mL; in assay [1], greater than 50 µg/mL; with Aspergillus niger, 50 µg/mL (≈ 77.2 µM).

As to `Cn1cc(NC(=O)c2cc(NC(=O)c3ccc(/C=C/c4ccc5ccccc5n4)cc3)cn2C)cc1C(=O)NCCN1CCOCC1`, the MIC with Enterococcus faecalis (setting [2]) is greater than 50 µg/mL; in the assay on Staphylococcus aureus (setting [3]), 50 µg/mL (≈ 79.1 µM); with Candida albicans (setting [4]), greater than 50 µg/mL; in assay [1], greater than 50 µg/mL; against Aspergillus niger it was greater than 50 µg/mL.

For the molecule `CC(C)CCc1sc(NC(=O)c2cc(NC(=O)c3ccc(/C=C/c4cnc5ccccc5c4)cc3)cn2C)nc1C(=O)NCCN1CCOCC1`, the MIC with Enterococcus faecalis (setting [2]) was greater than 50 µg/mL; in the assay on Staphylococcus aureus (setting [3]), greater than 50 µg/mL; in the assay with Candida albicans (setting [4]), 50 µg/mL (≈ 70.8 µM); in assay [1], greater than 50 µg/mL; in the assay with Aspergillus niger it was greater than 50 µg/mL.

With `COc1cccc(C(=N)Nc2cc(C(=O)Nc3cc(C(=O)Nc4cc(C(=O)NCCN5CCOCC5)n(C)c4)n(C)c3)n(C)c2)c1`, the MIC (with Enterococcus faecalis (setting [2]); in the assay with Staphylococcus aureus (setting [3]); with Candida albicans (setting [4]); in assay [1]; with Aspergillus niger) was greater than 50 µg/mL throughout.

The MIC is the lowest concentration found to suppress growth.

Source of the values: ChEMBL document CHEMBL1138269, “Antimicrobial lexitropsins containing amide, amidine, and alkene linking groups” (J Med Chem, 2007).
